The list is not random: actives were taken first. Their share in the collection is about 2.9%.
C2C12 statin = suppressors of simvastatin-induced myotoxicity in C2C12 myotubes. ATP luminescence, 48 h; scaled: DMSO 0, geranylgeraniol control 100. AID 602340. actives 0.78% (n = 330,000). rescue of ATP level, % at 7.49 µM;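 active = mean ATP rescue above about 67%, or every replicate alone reaching that limit, limit read from the data, passing the limit was not always enough; inconclusive = no clear call, values can overlap the other calls; inactive = mean under the limit and some replicate under it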;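 note: myotubes were challenged with 10 µM simvastatin during compound exposure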
S100A4 inh HTS = S100A4-myosin IIA interaction inhibition. P26447. S100A4/TAMRA-MyoIIA peptide fluorescence polarization. inhibition, % at 10.7 µM. actives 0.14% (n = 360,000);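 active = mean inhibition of at least 70% across replicates, with every replicate also reaching that level; inconclusive = mean inhibition reaches 70% but some replicates fall short; inactive = mean inhibition below 70%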
Target sequence (P26447 whole entry, looked up): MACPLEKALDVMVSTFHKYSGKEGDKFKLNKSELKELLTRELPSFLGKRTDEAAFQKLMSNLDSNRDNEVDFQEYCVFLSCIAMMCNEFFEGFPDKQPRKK
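Test system – S100A4 monomer (human) · Compound – single-point compound testing · Schedule – 5 min incubation before reading · Probe or stimulus – TAMRA-labelled myosin IIA heavy-chain peptide probe, 5 nM · Benchmarks – neutral control DMSO, positive control TFP · Medium – Calcium-containing HEPES buffer, pH 7.2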
DENV2 CPE rescue = DENV2-induced cell death inhibition. CPE inhibition, % at 9.99 µM. DENV2-infected cells, cytopathic effect rescue, plate reader. actives 1.7% (n = 350,000); in the data active = CPE inhibition above about 20%, passing the limit was not always enough; inconclusive = no clear call, values can overlap the other calls; tested in BHK-21 cells;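 note: 0% = median of neutral control wells and 100% = median of positive control wells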
PGC1a acetyl inh = PGC1a acetylation modulation, inhibitor mode; U2OS PGC1a acetylation, AlphaScreen anti-acetyl-lysine; with virally co-expressed GCN5 acetyltransferase; inhibition, % at 15.6 µM; actives 0.17% (n = 350,000);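 active = every replicate shows inhibition of at least 40%; inconclusive = mean inhibition at least 40% but some replicate below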;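 note: 0% = neutral control wells and 100% = positive control wells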
SIRT5 block = inhibitors of human sirtuin-5 desuccinylase | Q9NXA8 | Purified SirT5, succinyl-peptide AMC, trypsin-coupled fluorescence | inhibition, % at 15 µM | actives 1.1% (n = 330,000); in the data active = inhibition above about 15%; inconclusive = no clear call, values can overlap the other calls
Target sequence (Q9NXA8 whole entry, looked up): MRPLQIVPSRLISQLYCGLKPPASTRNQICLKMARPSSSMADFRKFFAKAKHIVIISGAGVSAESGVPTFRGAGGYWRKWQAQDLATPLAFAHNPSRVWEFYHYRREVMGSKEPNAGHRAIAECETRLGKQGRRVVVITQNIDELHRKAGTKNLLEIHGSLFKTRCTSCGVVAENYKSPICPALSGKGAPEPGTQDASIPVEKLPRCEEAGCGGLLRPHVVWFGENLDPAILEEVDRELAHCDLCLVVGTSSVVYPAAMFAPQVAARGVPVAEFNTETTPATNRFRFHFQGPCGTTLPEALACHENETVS
Active calls of the source: *; u = inconclusive; x = no result shown; ! = not active in a repeat.

SMILES	C2C12 statin	S100A4 inh HTS	DENV2 CPE rescue	PGC1a acetyl inh	SIRT5 block
Cc1noc(C)c1NC(=O)Nc1ccc2c(c1)C(=O)N([C@H](C)CO)C[C@H](C)[C@H](CN(C)Cc1ccc(Cl)c(Cl)c1)OCCCC[C@@H](C)O2	x	-5	35*	8	4
Cc1noc(C)c1S(=O)(=O)Nc1ccc2c(c1)CC(=O)N([C@@H](C)CO)C[C@@H](C)[C@H](CN(C)C(=O)NC1CCCCC1)O2	2	-4	22*	6	-3
O=C(NC(=S)N1CCN(c2ccccc2)CC1)c1c(F)cccc1F	3	-3	75*	6	1
COc1ccc(S(=O)(=O)Nc2ccccc2C)cc1C(=O)N1CCOCC1	9	1	4	102*	-1
COC(=O)C(Cc1ccc(OC(=O)c2ccc(C(F)(F)F)cc2)cc1)N1Cc2ccccc2C1=O (centres undefined)	-3	x	x	0	x
Cc1ccc(-c2cnc3c(c2)C(=O)N([C@@H](C)CO)C[C@@H](C)[C@@H](CN(C)CC2CC2)O3)cc1	x	0	-5	x	16*
CNC[C@@H]1Oc2ccc(NS(=O)(=O)c3ccc(C)cc3)cc2C(=O)N([C@@H](C)CO)C[C@@H]1C	1	-8	4	-6	-1
N#Cc1cccc(-c2ccc(C3[C@@H]4CN(Cc5ccccc5F)C[C@H]3N4)cc2)c1 (some centres undefined)	x	7	1	48*!	2
COc1cccc(C(=O)N2C[C@H]3[C@@H](c4ccccc42)[C@@H](CO)N3C(C)=O)c1	-5	7	u	2	2
C/C(=N\Nc1ncc(Cl)cc1Cl)c1ccc(OC(F)F)cc1	x	x	x	0	x
COc1cccc(C(=O)Nc2ccc3c(c2)OC[C@@H](C)N(C(=O)C2CCCC2)C[C@H](C)[C@H](OC)CN(C)C3=O)c1	-8	9	-4	x	4
CO[C@H]1CN(C)C(=O)c2cc(NS(=O)(=O)c3ccccc3F)ccc2OC[C@@H](C)NC[C@@H]1C	10	-4	65*	-1	0
CC(C)NC(=O)N1Cc2cc(C(=O)NC3CCCC3)nc(-c3cccc(-c4cccnc4)c3)c2[C@H]1CCO	x	4	6	-1	-1
C[C@@H]1CCCCO[C@H](CN(C)S(=O)(=O)c2ccccc2)[C@@H](C)CN([C@@H](C)CO)C(=O)c2cc(NC(=O)c3ccncc3)ccc2O1	x	-68	83*	-6	2
CCCS(=O)(=O)N1CCn2c(nc3ccccc32)C1	0	-1	-5	-6	15*
CC(C)NC(=O)N1Cc2cc(C(=O)NC3CCC3)nc(-c3cccc(-c4cccnc4)c3)c2[C@@H]1CCO	x	-9	30*	-12	2
COc1cc(S(=O)(=O)Nc2ccc(C)cc2)ccc1N=Cc1c(C)c(C#N)c(=O)n(C)c1O	x	80*	15	-4	1
O=C1COc2ccc(C(=O)COC(=O)Cc3ccc(Cl)cc3)cc2N1	5	2	-3	-1	1
COc1ccc(CN(C)C[C@@H]2OCCCC[C@@H](C)Oc3ccc(NC(=O)CCC(F)(F)F)cc3C(=O)N([C@H](C)CO)C[C@H]2C)cc1	x	15	30*	-7	6
OC[C@H]1[C@@H](c2ccc(-c3ccccc3F)cc2)[C@H]2CN(Cc3cncnc3)CCCCN21	-13	-2	7	0	1
C/C=C/c1ccc([C@@H]2[C@@H](CO)N(C(C)=O)[C@H]2CN(CC(C)C)C(C)=O)cc1	-1	x	u	-5	x
C[C@@H]1CCCCO[C@@H](CN(C)C(=O)CCCN(C)C)[C@@H](C)CN([C@@H](C)CO)C(=O)c2cc(NC(=O)CCCN(C)C)ccc2O1	x	29	-1	15	-2
C/C(=N/NC(=O)CNc1ccc(C)cc1)c1ccc(Br)s1	30	6	4	-4	2
Cc1noc(C)c1S(=O)(=O)Nc1ccc2c(c1)C(=O)N([C@@H](C)CO)C[C@H](C)[C@@H](CN(C)Cc1ccncc1)OCCCC[C@@H](C)O2	x	12	22*	22	1
C[C@H]1CN([C@@H](C)CO)C(=O)Cc2cc(NC(=O)Cc3cn(C)c4ccccc34)ccc2O[C@@H]1CN(C)Cc1ccc(-c2ccccc2)cc1	60	3	0	20	-1
SMILES	C2C12 statin	S100A4 inh HTS	DENV2 CPE rescue	PGC1a acetyl inh	SIRT5 block
O=C(CSc1nnc2ccccn12)NNC(=O)c1cccc(Cl)c1	113*	0	8	0	-4
O=C(N[C@H]1C[C@@H]2O[C@H](CO)CC[C@@H]2O[C@@H]1CCc1ccc(-c2ccccc2)cc1)c1cnccn1	x	10	u	6	1
C[C@@H]1CCCCO[C@H](CN(C)Cc2ccncc2)[C@H](C)CN([C@@H](C)CO)C(=O)c2cc(NC(=O)Nc3ccc(F)cc3)ccc2O1	28	x	u	4	x
CCOC(=O)C1CCN(C=Nc2cc(C)on2)CC1	147*	x	x	7	x
O=[N+]([O-])c1ccccc1Oc1ccc(C(F)(F)F)cn1	x	6	-9	x	-4
C[C@H](CO)N1C[C@H](C)[C@H](CN(C)S(=O)(=O)c2cn(C)cn2)Oc2ccc(NC(=O)Cc3ccccc3)cc2C1=O	-17	-8	-9	-12	-4
O=C(C[C@@H]1C[C@@H]2c3cc(NC(=O)c4cccnc4)ccc3O[C@@H]2[C@@H](CO)O1)NC1CCCC1	x	-7	13	-1	-4
C[C@H](CO)N1C[C@H](C)[C@H](CN(C)C(=O)CC2CC2)Oc2cc(C#CC(C)(C)O)ccc2S1(=O)=O	-2	-14	10	3	18*
COCC(=O)Nc1ccc2c(c1)OC[C@@H](C)N(C(=O)COC)C[C@H](C)[C@H](OC)CN(C)C2=O	-26	9	10	3	x
O=C(c1ccc(F)cc1)N1CC(=O)N2[C@H](CO)[C@H](c3ccc(-c4ccccc4)cc3)[C@H]2C1	x	6	24*	-4	-1
C[C@H]1CN([C@@H](C)CO)S(=O)(=O)c2ccc(/C=C/c3ccccc3)cc2O[C@@H]1CN(C)C(=O)c1ccc2c(c1)OCO2	15	0	-7	-9	2
CCn1c(SCC(=O)N2CCCCCC2)nc2c([nH]c3ccccc32)c1=O	-21	1	63*	x	-9
CC(=O)NCc1ccc(C(=O)CCl)cc1	-1	-25	13	3	-4
O=[N+]([O-])c1ccccc1NCCNc1ncc(C(F)(F)F)cc1Cl	x	x	x	-29	x
CCNC(=O)C[C@H]1CC[C@@H]2[C@H](COC[C@H](O)CN2C(=O)CC)O1	-17	-5	7	0	-4
O=C(NCC(c1cccs1)N1CCOCC1)C1CCN(S(=O)(=O)c2ccccc2C(F)(F)F)CC1 (centres undefined)	x	0	61*	x	-2
COc1ccc(S(=O)(=O)Nc2ccc3c(c2)C(=O)N([C@@H](C)CO)C[C@@H](C)[C@H](CN(C)C(=O)c2ccccc2)OCCCC[C@@H](C)O3)cc1	113*	-8	6	x	-1
CCOC(=O)c1nn(-c2ccc(F)cc2)c(C)c1C(C)=O	74*	x	x	1	x
COCC(=O)N1[C@H](CO)[C@H]2c3ccccc3N(C(=O)NC(C)C)C[C@H]21	10	-1	2	4	-4
CCNC(=O)C[C@H]1CC[C@@H]2[C@H](COC[C@H](O)CN2C(=O)C2CCCC2)O1	1	6	-8	-2	0
